Results: publication PMC7644900 (Heliyon, 2020)

Assays:
B.cereus (ATCC 10876) = test: Antibacterial broth-dilution MIC; format: cell-based, Bacillus cereus
Outline: (§1)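 Broth-dilution in 96-well plates against S. aureus ATCC 29213, B. cereus ATCC 10876, E. coli ATCC 22922, K. pneumoniae ATCC 13883 and P. aeruginosa. Test compound concentrations spanned 10–100 mM. CTAB served as positive control and DMSO as negative control. Activity was reported as minimum inhibitory concentration.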

E. coli (ATCC 22922) = test: Antibacterial broth-dilution MIC; format: cell-based, Escherichia coli
Outline: as §1

[1] = tested on: P. aeruginosa (ATCC 27853); test: Antibacterial broth-dilution MIC; format: cell-based, Pseudomonas aeruginosa
Outline: as §1

[2] = tested on: K. pneumonia (ATCC 13883); test: Antibacterial broth-dilution MIC; format: cell-based, Klebsiella pneumonia
Outline: as §1

S.aureus (ATCC 29213) = test: Antibacterial broth-dilution MIC; format: cell-based, Staphylococcus aureus
Outline: as §1

[3] = molecular target: T1, bovine serum albumin (BSA) (Bos taurus, UniProt P02769); test: Competitive BSA binding experiments using site markers warfarin and ibuprofen; settings: 298 K
T1 sequence (P02769 25-607): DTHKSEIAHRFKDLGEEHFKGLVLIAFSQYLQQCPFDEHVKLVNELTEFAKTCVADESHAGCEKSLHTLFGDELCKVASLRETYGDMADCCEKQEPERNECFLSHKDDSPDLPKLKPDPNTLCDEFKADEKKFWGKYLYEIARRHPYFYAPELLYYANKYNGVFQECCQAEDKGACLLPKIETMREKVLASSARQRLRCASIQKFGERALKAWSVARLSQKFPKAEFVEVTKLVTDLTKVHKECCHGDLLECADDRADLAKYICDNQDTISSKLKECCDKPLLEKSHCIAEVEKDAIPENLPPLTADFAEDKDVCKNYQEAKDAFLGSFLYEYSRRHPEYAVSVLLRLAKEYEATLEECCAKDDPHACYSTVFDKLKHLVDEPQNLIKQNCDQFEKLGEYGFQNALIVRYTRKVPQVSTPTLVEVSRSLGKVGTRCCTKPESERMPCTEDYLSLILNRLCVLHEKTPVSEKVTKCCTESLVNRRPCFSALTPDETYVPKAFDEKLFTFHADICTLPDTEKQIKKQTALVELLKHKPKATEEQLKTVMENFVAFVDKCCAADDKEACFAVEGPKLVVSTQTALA

[4] = molecular target: T1, bovine serum albumin (BSA); test: Thermodynamic BSA binding studies; settings: for ΔH (enthalpy change) / ΔS (entropy change): van't Hoff, 298-313 K
Outline: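 BSA (10 μM) in phosphate buffer pH 7.4 in a 1.0 cm quartz cuvette. Excitation 295 nm, emission scanned 300–400 nm at 298, 308 and 313 K. Titrated with 15 μL of test compound. Binding constants were taken at each temperature, with ΔG = −RT lnKa. ΔH and ΔS were calculated from the Ka values across the three temperatures.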

HaCaT cells = test: In-vitro cytotoxicity MTT assay; format: cell-based, human
Outline: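 HaCaT cells in DMEM with FBS, glutamine and penicillin/streptomycin were seeded one day earlier and incubated 24 h. Exposed to test compound (20–1.25 mg/mL), 4% ethyl acetate blank or 20% DMSO control for 24 h at 37 °C, 5% CO2. Morphology was checked by microscopy. After PBS wash, MTT (1 mg/mL) was added for 2 h, dissolved in isopropanol and absorbance read. Mean of 3 wells, ≥3 independent experiments.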

[5] = molecular target: T1, bovine serum albumin (BSA); test: BSA steady state/intrinsic fluorescence quenching study; format: binding; settings: 298 K; for bimolecular quenching constant Kq x 10^12: pH 7.4, τ0 10^−8 s; for Stern-Volmer constant Ksv x 10^4 / binding constant Ka: phosphate buffer pH 7.4
Outline: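 BSA (10 μM stock) in phosphate buffer pH 7.4 in a 1.0 cm quartz cuvette at 298 K. Intrinsic fluorescence: excitation 295 nm, scan 300–400 nm, intensity read at 336 nm. Slits were 10 nm (excitation) and 5.0 nm (emission). Titrated with test compound stock (0.001 M) and read after each addition. Ksv and Kq were obtained from Stern-Volmer plots of F0/F versus quencher concentration.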

[6] = Critical micelle concentration by pyrene fluorescence probe; format: physicochemical; settings: 25 °C, pyrene as probe
Outline: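 Pyrene probe (0.1 mM methanol stock) was dried in vials, then test compound solutions were added to give 1.6 μM final pyrene. Mixed on an orbital shaker for 24 h and measured at 298 K. Excitation 334 nm, emission 350–450 nm, slits 5.0/2.5 nm. CMC was taken from the plot of I1 (373 nm)/I3 (384 nm) versus concentration.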

[7] = in the presence of Ibuprofen (site II marker)
[8] = in the presence of Warfarin (site I marker)

| Compound | MIC (B.cereus (ATCC 10876); Gram-positive) [µM] | MIC (E. coli (ATCC 22922); Gram-negative) [µM] | MIC ([1]; Gram-negative) [µM] | Ka ([3]; Blank (no site marker)) [M⁻¹] | Ka [3, 7] [M⁻¹] | Ka [3, 8] [M⁻¹] | Ka ([4]; 298 K) [M⁻¹] | ln Ka ([4]; 298 K) | ΔG (free energy) ([4]; 298 K) [KJmol^−1] | Ka ([4]; 308 K) [M⁻¹] | ln Ka ([4]; 308 K) | ΔG (free energy) ([4]; 308 K) [KJmol^−1] | Ka ([4]; 313 K) [M⁻¹] | ln Ka ([4]; 313 K) | ΔG (free energy) ([4]; 313 K) [KJmol^−1] | ΔH (enthalpy change) [4] [KJmol^−1] | ΔS (entropy change) [4] [Jmol^−1K^−1] | MIC ([2]; Gram-negative) [µM] | % Cell Viability (HaCaT cells; 2.5, 24 h) [%] | % Cell Viability (HaCaT cells; 5, 24 h) [%] | further results |
| --- | --- | --- | --- | --- | --- | --- | --- | --- | --- | --- | --- | --- | --- | --- | --- | --- | --- | --- | --- | --- | --- |
| CCCCCCCCCCCCCCCC[N+](C)(C)C [+ve control, Cetyltrimethylammonium bromide, reference compound] |  |  |  |  |  |  |  |  |  |  |  |  |  |  |  |  |  |  |  |  | MIC (B.cereus (ATCC 10876); Bacillus cereus, ATCC10876): 12.3 µM; MIC (E. coli (ATCC 22922); Escherichia coli, ATCC22922): 686 µM; MIC ([1]; Pseudomonas aeruginosa, ATCC27853): 171 µM; MIC ([2]; Klebsiella pneumoniae, ATCC13883): 10.7 µM; MIC (S.aureus (ATCC 29213); Staphylococcus aureus, ATCC29213): 15.2 µM |
| Didecanoyl 2,2′-disulfanediyldibenzamide [Compound 2] | 2530 | >25300 | 25600 | 429000 | 64600 | 15700 | 225000 | 12.32 | -30.60 | 3580 | 8.18 | -20.76 | 405 | 6.00 | -15.77 | -325.26 | -988.78 | 26300 | 100.0 | 100.0 | % Cell Viability (HaCaT cells; 10, 24 h): 63.7%; toxicity to the cells (in words) (HaCaT cells; at a concentration of <10 mg/ml): non-toxic; MIC (S.aureus (ATCC 29213); Gram-positive): 5400 µM; bimolecular quenching constant Kq x 10^12 [5]: 2.26 x 10^12 M^−1s^−1; Stern-Volmer constant Ksv x 10^4 [5]: 2.26 x 10^4 M^−1; binding constant Ka [5]: 225000 M⁻¹ |
| Dioctyl 2,2′-disulfanediyldibenzamide [Compound 1] | 3120 | 21400 | >15600 | 5060 | 2110 | 4950 | 5470 | 8.61 | -21.68 | 3250 | 8.09 | -18.73 | 461 | 6.13 | -17.26 | -109.5 | -294.7 | 25300 | 82.9 | 62.6 | % Cell Viability (HaCaT cells; 10, 24 h): 23.0%; % Cell Viability (HaCaT cells; 20, 24 h): 18.4%; cell death by changes in cell morphology (HaCaT cells; microscopy, 10 mg/ml (Figure 5)): considerable amount of cell death; MIC (S.aureus (ATCC 29213); Gram-positive): 12500 µM; bimolecular quenching constant Kq x 10^12 [5]: 7.45 x 10^12 M^−1s^−1; Stern-Volmer constant Ksv x 10^4 [5]: 7.45 x 10^4 M^−1; binding constant Ka [5]: 5470 M⁻¹; CMC [6]: 0.163 mM |
